Tests used:
[1] = test system: Mycobacterium tuberculosis; test: Antimicrobial activity against Mycobacterium tuberculosis H37Rv after 7 days by MABA; assay type: functional; settings: 168 h
In short: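 Strain H37Rv or clinical isolates grown to late log phase in 7H9-ADC-TG, washed, resuspended in PBS, filtered (8 µm) and frozen. On day 7 Tween 80 and alamar blue added, read 16–24 h later (ex 530/em 590). MIC = lowest concentration giving ≥90% fluorescence reduction versus bacterium-only controls.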

Vero = test: Cytotoxicity against African green monkey Vero cells assessed as reduction in cell viability after 48 hrs by MTT assay; assay type: cell-based; settings: Chlorocebus sabaeus
In short: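 Vero or HepG2 cells in RPMI1640 with 10% FBS at 37 °C, 5% CO2, seeded at 4×10^5 cells/mL. Threefold dilutions at 64–0.26 µg/mL final for 48 h. Cells then washed with HBSS, MTT added for 4 h, absorbance read at 492 nm. IC50 taken relative to untreated control.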

Cytochrome P450 2C19 = Cytochrome P450 2C19 (Homo sapiens, UniProt P33261); test: Inhibition of CYP2C19 in human liver microsomes after 20 mins by LC-MS/MS analysis; assay type: ADME
Sequence of Cytochrome P450 2C19 (P33261 whole entry, canonical isoform): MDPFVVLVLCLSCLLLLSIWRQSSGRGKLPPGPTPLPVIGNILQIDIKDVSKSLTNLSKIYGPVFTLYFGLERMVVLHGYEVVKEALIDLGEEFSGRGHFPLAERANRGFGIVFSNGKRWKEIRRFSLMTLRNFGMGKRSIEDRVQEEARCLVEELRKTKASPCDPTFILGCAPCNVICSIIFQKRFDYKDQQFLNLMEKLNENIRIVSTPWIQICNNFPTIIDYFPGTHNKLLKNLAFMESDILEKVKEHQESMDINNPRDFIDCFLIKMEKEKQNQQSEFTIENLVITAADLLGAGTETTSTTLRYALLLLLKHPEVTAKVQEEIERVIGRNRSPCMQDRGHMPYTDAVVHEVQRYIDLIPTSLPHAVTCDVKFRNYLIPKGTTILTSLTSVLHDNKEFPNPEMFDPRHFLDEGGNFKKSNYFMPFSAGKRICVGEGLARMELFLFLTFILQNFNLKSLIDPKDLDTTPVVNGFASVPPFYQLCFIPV
In short: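 Compound at 0.1–50 µM incubated 20 min with human liver microsomes (0.2 mg/mL) and the CYP isoform, alongside isoform-specific probe substrates. Substrate remaining measured by LC-MS/MS at each concentration to derive IC50.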

[2] = Acute toxicity in po dosed BALB/C mouse assessed as mortality administered as single dose measured during 7 days observation period; assay type: organism-based; settings: in vivo
In short: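 Female Balb/c mice (18–21 g), ten animals, given one oral dose of 2 g/kg. Survivors counted after 7 days of observation.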

[3] = Cmax in BALB/C mouse at 25 mg/kg, po by LC/TSQ quantum access mass spectrometry; assay type: ADME, organism-based; parameters: dose 25 mg/kg, route oral; settings: in vivo
In short: (§1)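 Male Balb/c mice (22–23 g), three per route. Single dose of 25 mg/kg p.o. (2.5 mg/mL in 0.5% carboxymethyl cellulose + 0.5% Tween 80) or 10 mg/kg i.v. (2.0 mg/mL in 20% HP-β-CD with 4 mol/L HCl). Blood sampled 5, 15, 30 min, 1, 2, 4, 7, 24 h. Plasma extracted with acetonitrile plus terfenadine internal standard, then LC-MS/MS on a C18 column. F = (AUCpo×dose_iv)/(AUCiv×dose_po).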

[4] = Elimination half life in BALB/C mouse at 25 mg/kg, po by LC/TSQ quantum access mass spectrometry; assay type: ADME, organism-based; settings: in vivo, read-out: beta t1/2 (converted); in short: as §1
[5] = AUC (0 to 24 hrs) in BALB/C mouse at 25 mg/kg, po by LC/TSQ quantum access mass spectrometry; assay type: ADME, organism-based; parameters: time < 24 hr, dose 25 mg/kg, route oral; settings: in vivo; in short: as §1
[6] = AUC (0 to infinity) in BALB/C mouse at 10 mg/kg, iv by LC/TSQ quantum access mass spectrometry; assay type: ADME, organism-based; parameters: dose 10 mg/kg, route intravenous, time infinity; settings: in vivo; in short: as §1
[7] = MRT (0 to infinity) in BALB/C mouse at 25 mg/kg, po by LC/TSQ quantum access mass spectrometry; assay type: ADME, organism-based; settings: in vivo; in short: as §1
[8] = MRT (0 to infinity) in BALB/C mouse at 10 mg/kg, iv by LC/TSQ quantum access mass spectrometry; assay type: ADME, organism-based; settings: in vivo; in short: as §1
[9] = test system: Mycobacterium tuberculosis; test: Antimicrobial activity against Mycobacterium tuberculosis H37Rv infected in BALB/C mouse assessed as bacterial burden in mouse lung at 100 mg/kg, po administered via gavage treated 5 times per week for 3 weeks starting from day 10 post infection (reference value: 7.102 +/- 0.152 log10CFU); assay type: functional

Question: With O=c1cc(N2CCN(CC3CCCCC3)CC2)sc2c([N+](=O)[O-])cc(C(F)(F)F)cc12 as the molecule, how does the MIC90 [1] read?
Answer: < 0.016 µg/mL

Question: And the IC50 (Vero)?
Answer: > 64 µg/mL

Question: And the IC50 (Cytochrome P450 2C19)?
Answer: > 50 µM

Question: And the LD50 at 168 h [2]?
Answer: > 2000 mg/kg

Question: What about the Cmax [3] of the same molecule?
Answer: 588 ng/mL

Question: And the half-life [4]?
Answer: 7.25 h

Question: And the AUC(0-t) at 24 h [5]?
Answer: 1580 ng·h/mL

Question: What about the AUC(0-inf) [6] of the same molecule?
Answer: 5180 ng·h/mL

Question: What about the MRT inf [7] of the same molecule?
Answer: 6.59 h

Question: What about the MRT inf [8] of the same molecule?
Answer: 4.91 h

Question: What about the Activity [9] of the same molecule?
Answer: 1.678 log10CFU
